Data taken from ChEMBL document CHEMBL4425108, “A Selective and Slowly Reversible Inhibitor of l-Type Amino Acid Transporter 1 (LAT1) Potentiates Antiproliferative Drug Efficacy in Cancer Cells” (J Med Chem, 2016).
Calls of active or inactive are those of the source. The calls are words filed in the database; no cut-off is given here.

Legend:
[1] = Tmax in mouse prostate at 23 umol/kg, ip administered as bolus by LC-MS analysis; assay type: ADME, organism-based, Prostate gland
Outline: (§1)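 Adult male mice (25 ± 5 g) given a single i.p. bolus of 23 µmol/kg, dosing solution 1.36 mM in 10% (v/v) DMSO, 20% (w/v) hydroxypropyl-β-cyclodextrin, 0.9% NaCl in water. Decapitation at time points 10–480 min; plasma, brain, liver, prostate, kidney, heart collected. Acetonitrile precipitation with repaglinide internal standard, LC-MS (ESI positive). tmax and t½β taken from concentration-time data; mean ± SEM, n=3.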

[2] = fCmax in mouse prostate at 23 umol/kg, ip administered as bolus by LC-MS analysis; assay type: ADME, organism-based, Prostate gland; settings: in vivo
Outline: (§2)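 Male mice (25 ± 5 g) dosed i.p. as a bolus at 23 µmol/kg in DMSO/hydroxypropyl-β-cyclodextrin/saline vehicle, sampled at time points 10–480 min; plasma and tissue homogenates (1:3 water) analysed by LC-MS. […] Mean ± SEM.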

MCF7 [3] = experiment: Antiproliferative activity against human MCF7 cells assessed as reduction in cell viability at 100 measured after 72 hrs by resazurin dye-based fluorimetric analysis; assay type: functional
Outline: (§3)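 MCF-7 cells were seeded at 2 × 10^4 cells/well on collagen-coated plates and treated one day later. Agents were given alone or combined (25 or 100 µM with 100 µM partner drug) in growth medium for 3 days. Viability was read daily by resazurin fluorescence (ex 560/em 590 nm) and expressed relative to untreated controls.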

[4] = Cmax in mouse brain at 23 umol/kg, ip administered as bolus by LC-MS analysis; assay type: ADME, organism-based; set-up: dose 23 umol/kg, route intraperitoneal; settings: in vivo
Outline: (§4)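 Male adult mice (25 ± 5 g) given a single i.p. bolus at 23 µmol/kg. The dosing solution was 1.36 mM in 10% (v/v) DMSO, 20% (w/v) hydroxypropyl-β-cyclodextrin and 0.9% NaCl. Animals were decapitated at seven time points from 10 to 480 min. Plasma and tissues were acetonitrile-precipitated with repaglinide internal standard and analysed by LC-MS. Parameters were derived from concentration–time data, mean ± SEM (n=3).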

[5] = molecular target: T1, Large neutral amino acids transporter small subunit 1 (Homo sapiens, UniProt Q01650); experiment: Competitive binding to LAT1 in human MCF7 cells at 100 uM after 30 mins in presence of MCT1 inhibitor phloretin by HPLC analysis; assay type: cell-based
T1 sequence (Q01650 whole entry): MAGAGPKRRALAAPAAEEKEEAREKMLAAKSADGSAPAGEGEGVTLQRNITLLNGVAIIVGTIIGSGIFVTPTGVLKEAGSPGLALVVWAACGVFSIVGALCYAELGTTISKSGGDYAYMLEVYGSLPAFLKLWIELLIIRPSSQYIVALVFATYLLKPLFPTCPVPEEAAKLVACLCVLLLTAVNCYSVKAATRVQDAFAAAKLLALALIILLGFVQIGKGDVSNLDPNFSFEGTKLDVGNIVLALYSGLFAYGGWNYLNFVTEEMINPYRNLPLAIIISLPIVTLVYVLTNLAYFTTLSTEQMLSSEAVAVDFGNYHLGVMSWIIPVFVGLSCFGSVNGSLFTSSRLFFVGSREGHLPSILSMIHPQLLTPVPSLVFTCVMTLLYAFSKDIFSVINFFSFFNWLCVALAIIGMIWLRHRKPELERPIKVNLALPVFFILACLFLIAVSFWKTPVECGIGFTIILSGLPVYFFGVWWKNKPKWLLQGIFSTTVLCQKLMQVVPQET
Outline: (§5)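 MCF-7 cells incubated 30 min at 37 °C in HBSS (pH 7.4) holding 100 µM test compound plus 500 µM competitor. Cells washed three times with ice-cold HBSS and lysed in 0.1 M NaOH. Cell-associated compound measured by HPLC against a lysate-spiked standard curve and normalised to protein. Mean ± SD, n=3.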

[6] = Fraction unbound in mouse plasma at 23 umol/kg, ip administered as bolus by LC-MS analysis; assay type: ADME, organism-based
Outline: (§6)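 Unbound fraction was measured by equilibrium dialysis at 100 µM in mouse plasma and in brain, liver, kidney, heart and prostate homogenates.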

[7] = Unbound AUC (0 to 480 mins) in mouse prostate at 23 umol/kg, ip administered as bolus by LC-MS analysis; assay type: ADME, organism-based, Prostate gland; settings: in vivo; outline: as §2
[8] = Cmax in mouse kidney at 23 umol/kg, ip administered as bolus by LC-MS analysis; assay type: ADME, organism-based; set-up: dose 23 umol/kg, route intraperitoneal; settings: in vivo; outline: as §4
[9] = Tmax in mouse heart at 23 umol/kg, ip administered as bolus by LC-MS analysis; assay type: ADME, organism-based; outline: as §1
[10] = Cmax in mouse prostate at 23 umol/kg, ip administered as bolus by LC-MS analysis; assay type: ADME, organism-based, Prostate gland; set-up: dose 23 umol/kg, route intraperitoneal; settings: in vivo; outline: as §4
[11] = molecular target: T1, Large neutral amino acids transporter small subunit 1; experiment: Inhibition of LAT1 in human MCF7 cells assessed as potentiation of cisplatin-induced antiproliferative activity by measuring reduction in cell viability at 25 uM measured after 72 hrs by resazurin dye-based fluorimetric analysis
Outline: (§7)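 MCF-7 cells seeded 2 × 10^4/well on collagen-coated plates, treated one day later in growth medium with inhibitor (25 or 100 µM) plus bestatin or cisplatin (100 µM) for up to 3 days. Viability read daily by resazurin fluorescence (ex 560/em 590 nm). Viability is treated relative to untreated control. Mean ± SD, n=3.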

[12] = molecular target: T1, Large neutral amino acids transporter small subunit 1; experiment: Drug uptake in human MCF7 cells assessed as LAT1 mediated drug transport per mg of protein at 100 uM measured 5 mins after cold wash by HPLC analysis; assay type: ADME, cell-based; settings: mcf7, 5 min
Outline: (§8)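 MCF-7 monolayers were incubated with 100 µM compound in HBSS at 37 °C for 5 or 30 min. Cells got three washes with ice-cold or warm (37 °C) HBSS; in the warm 30 min arm they were washed after 5 min and again after 30 min. Lysates (0.1 M NaOH) were quantified by HPLC-UV against a spiked lysate standard curve and normalised to protein (Bio-Rad assay).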

[13] = Terminal half life in mouse plasma at 23 umol/kg, ip administered as bolus by LC-MS analysis; assay type: ADME, organism-based; settings: read-out: beta t1/2; outline: as §1
MCF7 [14] = experiment: Antiproliferative activity against human MCF7 cells assessed as reduction in cell viability measured after 72 hrs by resazurin dye-based fluorimetric analysis; assay type: functional; outline: as §3
Mus musculus = experiment: Binding affinity to LAT1 in mouse brain assessed as inhibition of [14C]-L-leucine uptake at 23 umol/kg, ip measured 10 mins post perfusion with [14C]-L-leucine; assay type: functional
Outline: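 Mice under ketamine/xylazine anaesthesia had the right common carotid artery cannulated. Brains were perfused at 37 °C, 2.5 mL/min, for 30 s with 0.157 µM [14C]-L-leucine, then 2 s with analyte-free buffer at 4 °C. Perfusion took place 10 or 180 min after 23 µmol/kg i.p. dosing.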

[15] = molecular target: T1, Large neutral amino acids transporter small subunit 1; experiment: Competitive binding to LAT1 in human MCF7 cells at 100 uM after 30 mins in presence of OATP 1A2/2B1 inhibitor naringin by HPLC analysis; assay type: cell-based; outline: as §5
[16] = molecular target: T1, Large neutral amino acids transporter small subunit 1; experiment: Inhibition of LAT1 in human MCF7 cells assessed as potentiation of bestatin-induced antiproliferative activity by measuring reduction in cell viability at 25 uM measured after 72 hrs by resazurin dye-based fluorimetric analysis; outline: as §7
[17] = molecular target: T1, Large neutral amino acids transporter small subunit 1; experiment: Competitive inhibition of [14C]-L-leucine uptake at LAT1 in human MCF7 cells at 25 uM preincubated for 10 mins followed by addition of substrate measured during 5 mins by liquid scintillation counting; assay type: cell-based
Outline: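 MCF-7 cells seeded 1 × 10^5/well, used one day later. Washed and pre-incubated 10 min at 37 °C in choline-chloride HBSS (Na+-free, 25 mM HEPES, pH 7.4), then 5 min at 37 °C with 0.157 µM [14C]-L-leucine plus 1-1000 µM inhibitor (DMSO blank). Ice-cold washes, NaOH lysis, scintillation counting. IC50 by nonlinear regression over 8 concentrations. Mean ± SD, n=3.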

[18] = molecular target: T1, Large neutral amino acids transporter small subunit 1; experiment: Drug uptake in human MCF7 cells assessed as LAT1 mediated drug transport per mg of protein at 100 uM measured 30 mins after warm wash by HPLC analysis; assay type: ADME, cell-based; settings: mcf7, 0.5 h; outline: as §8
[19] = Unbound AUC (0 to 480 mins) in mouse kidney at 23 umol/kg, ip administered as bolus by LC-MS analysis; assay type: ADME, organism-based; settings: in vivo; outline: as §2
[20] = Chemical stability of the compound in Tris-HCl buffer at pH 7.4 and 37 degreeC measured after 24 hrs by HPLC method; assay type: physicochemical; settings: pH 7.4, 24 h
Outline: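 Incubated in isotonic Tris-HCl buffer, pH 7.4, at 37 °C for 24 h; monitored by UV-HPLC.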

[21] = Fraction unbound in mouse heart at 23 umol/kg, ip administered as bolus by LC-MS analysis; assay type: ADME, organism-based; outline: as §6

- Tmax [1]: 30 min
- fCmax [2]: 0.34 nmol/g
- Cmax [4]: 0.2 nmol/g
- Activity [5]: Active
- fraction unbound [6]: 0.0098
- fAUC [7]: 18.4 nmol/g/min
- Cmax [8]: 22.5 nmol/g
- Tmax [9]: 30 min
- Cmax [10]: 24.1 nmol/g
- Drug uptake [12]: 2.8 nmol/mg
- half-life [13]: 44.9 min
- IC50 (MCF7 [14]; MCF7, 72 h): 124 µM
- Activity [15]: Active
- inhibition [17]: 55.1%
- Drug uptake [18]: 0.21 nmol/mg
- fAUC [19]: 23.7 nmol/g/min
- Stability [20]: Stable
- fraction unbound [21]: 0.0162
Compound: CNC(=O)COc1ccc(-c2c(C#N)c(NC(=O)c3cccc(C[C@H](N)C(=O)O)c3)n3c(nc4ccccc43)c2C#N)cc1
- Activity (MCF7 [3]): 47.7%
- Activity [11]: 49.7%
- Activity (MCF7 [14]): Dose-dependent effect
- inhibition in vivo at 23 µmol/kg (Mus musculus): 27%
- Activity [16]: 52.6%
